The results in this text go back to ChEMBL document CHEMBL2034883, “Asperjinone, a nor-neolignan, and terrein, a suppressor of ABCG2-expressing breast cancer cells, from thermophilic Aspergillus terreus” (J Nat Prod, 2012).

Experiment [1] concerns MCF7. The experiment in a line: Cytotoxicity against human MCF7 cells at 100 uM after 96 hrs by MTT assay. The class given is functional, cell-based.
Experiment [2] concerns MCF7. Briefly: Induction of apoptosis in human MCF7 cells assessed as viable cells at 10 nM after 96 hrs by annexinV/propidium iodide staining-based flow cytometric analysis (reference value: 89 %). The experiment is classed as functional. The settings on record: MCF7, 96 h, read-out: Activity.
In experiment [3] the test system is MCF7. The experiment in a line: Induction of apoptosis in human MCF7 cells assessed as early apoptotic cells at 10 nM after 96 hrs by annexinV/propidium iodide staining-based flow cytometric analysis (reference value: 3.05 %). The class given is functional.
The test system of experiment [4] is MCF7. Briefly: Induction of apoptosis in human MCF7 cells assessed as late apoptotic cells at 10 nM after 96 hrs by annexinV/propidium iodide staining-based flow cytometric analysis (reference value: 5.02 %). The experiment is classed as functional.
The test system of experiment [5] is MCF7. Briefly: Induction of apoptosis in human MCF7 cells assessed as necrotic cells at 10 nM after 96 hrs by annexinV/propidium iodide staining-based flow cytometric analysis (reference value: 2.89 %). The class given is functional.
In experiment [6] the test system is MCF7. Briefly: Cytotoxicity against ABCG2-positive human MCF7 cells after 96 hrs by Western blot analysis. The class given is functional, cell-based. To be noted: in the assay text read “FACS analysis” for “Western blot analysis”. The method, boiled down:
(§1)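 ABCG2+ subpopulation counted by flow cytometry. MCF-7 cells (2.0 × 10^4) treated 96 h, trypsinized, washed in PBS and resuspended in HBSS with 2% FBS and 10 mM HEPES (10^6/100 μL). Labelled with anti-ABCG2 (5D3) for 30 min, then PE anti-mouse IgG for 15 min. PI (2 μg/mL) added to exclude dead cells. Total ABCG2+ cell number reported as mean ± SD of at least three independent experiments.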

Experiment [7] has as its system MCF7. The experiment in a line: Cytotoxicity against human MCF7 cells assessed as suppression of SP-positive cells at 1 nM after 90 mins by Hoechst staining-based FACS analysis (reference value: 2.71%). The class given is functional. The method in brief: (§2)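 Side-population assay. MCF-7 cells (1 × 10^6) trypsinized, washed three times in PBS and resuspended in HBSS with 2% FBS and 10 mM HEPES. Incubated with Hoechst 33342 (5 μg/mL) at 37 °C for 90 min with or without compound (1 or 10 nM). FTC (10 μM) used as control. SP fraction gated by flow cytometry. At least three independent experiments.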

Experiment [8] concerns MCF7. Briefly: Cytotoxicity against human MCF7 cells assessed as suppression of SP-positive cells at 10 nM after 90 mins by Hoechst staining-based FACS analysis (reference value: 2.71%). The class given is functional. The method in brief: as §2
Experiment [9] relates to MCF7. The experiment in a line: Cytotoxicity against human MCF7 cells assessed as suppression of SP-positive cells at 10 uM after 90 mins by Hoechst staining-based FACS analysis (reference value: 2.71%). The class given is functional.
Experiment [10] relates to MCF7. Briefly: Growth inhibition of human MCF7 cells at 1 nM after 96 hrs by MTT assay. The class given is functional. The settings on record: MCF7, 96 h, read-out: GI.
Another experiment deals with PANC-1. The experiment in a line: Cytotoxicity against human PANC1 cells after 96 hrs by MTT assay. The settings on record: PANC-1, 96 h. The class given is functional, cell-based.
A further experiment has as its system HepG2. The experiment in a line: Cytotoxicity against human HepG2 cells after 96 hrs by MTT assay. The settings on record: HepG2, 96 h. The class given is functional, cell-based.
Experiment [11] has as its system MCF7. The experiment in a line: Induction of apoptosis in human MCF7 cells assessed as viable cells at 1 nM after 96 hrs by annexinV/propidium iodide staining-based flow cytometric analysis (reference value: 89 %). The class given is functional. To be noted: MCF7, 96 h, read-out: Activity.
Experiment [12] concerns MCF7. The experiment in a line: Induction of apoptosis in human MCF7 cells assessed as early apoptotic cells at 1 nM after 96 hrs by annexinV/propidium iodide staining-based flow cytometric analysis (reference value: 3.05 %). The experiment is classed as functional.
The test system of experiment [13] is MCF7. The experiment in a line: Induction of apoptosis in human MCF7 cells assessed as late apoptotic cells at 1 nM after 96 hrs by annexinV/propidium iodide staining-based flow cytometric analysis (reference value: 5.02 %). The class given is functional.
Experiment [14] relates to MCF7. Briefly: Induction of apoptosis in human MCF7 cells assessed as necrotic cells at 1 nM after 96 hrs by annexinV/propidium iodide staining-based flow cytometric analysis (reference value: 2.89 %). The class given is functional.
In experiment [15] the test system is MCF7. The experiment in a line: Induction of apoptosis in human MCF7 cells assessed as caspase 7 cleavage at 1 nM after 96 hrs by Western blot analysis. The class given is functional, cell-based. The method in brief: (§3)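 MCF-7 cells (2.0 × 10^5) exposed to 1 nM for 24, 48, 72 and 96 h; 10 nM paclitaxel as control. Lysed in RIPA (pH 8) with protease and phosphatase inhibitors; 40 μg protein per lane run on 10% SDS-PAGE and transferred to PVDF. Blocked in 5% milk/TBST 1 h; primary antibody overnight at 4 °C. Anti-ABCG2 1:100, anti-PARP and anti-caspase-7 each 1:1000. ECL detection.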

The test system of experiment [16] is MCF7. Briefly: Induction of apoptosis in human MCF7 cells assessed as PARP cleavage at 1 nM after 96 hrs by Western blot analysis. The class given is functional, cell-based. The method, boiled down: as §3
Experiment [17] concerns MCF7. The experiment in a line: Down regulation of ABCG2 expression in human MCF7 cells at 1 nM after 96 hrs by Western blot analysis. The experiment is classed as functional, cell-based. The method, boiled down: as §3
The test system of experiment [18] is MCF7. The experiment in a line: Cytotoxicity against ABCG2-positive human MCF7 cells at 1 nM after 96 hrs by Western blot analysis. The class given is functional, cell-based. To be noted: in the assay text read “FACS analysis” for “Western blot analysis”. The method, boiled down:
as §1

Experiment [19] has as its system MCF7. The experiment in a line: Cytotoxicity against ABCG2-positive human MCF7 cells at 10 nM after 96 hrs by Western blot analysis. The class given is functional, cell-based. To be noted: in the assay text read “FACS analysis” for “Western blot analysis”. The method, boiled down: as §1
Experiment [20] has as its system MCF7. The experiment in a line: Inhibition of PI3K-mediated Akt phosphorylation at Ser473 in human MCF7 cells at 1 nM after 6 hrs by Western blot analysis. The experiment is classed as cell-based. The method, boiled down: (§4)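 MCF-7 cells (2.0 × 10^5) exposed to 1 nM for 1, 3 and 6 h; 10 μM LY294002 as positive control. RIPA lysates, 40 μg per lane, 10% SDS-PAGE and PVDF transfer. Probed overnight at 4 °C with anti-Akt and anti-phospho-Akt Ser473 (1:1000 each), with β-actin (1:10000) as loading control. ECL detection.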

Experiment [21] concerns MCF7. Briefly: Down regulation of Akt expression in human MCF7 cells at 1 nM after 6 hrs by Western blot analysis. The experiment is classed as functional, cell-based. The method in brief:
as §4

Experiment [22] concerns MCF7. Briefly: Cytotoxicity against human MCF7 cells after 48 hrs by MTT assay. The settings on record: MCF7, 48 h.
The subject of experiment [23] is MCF7. Briefly: Down regulation of ABCG2 expression in human MCF7 cells at 1 nM after 96 hrs by Western blot analysis.

Each structure is given as a SMILES string. pIC50: −log10 of the molar value. The source made the active and inactive calls. The calls are words filed in the database; no cut-off is given here.

Consider `COC(=O)c1cc(O)cc(OC)c1Oc1c(Cl)c(C)c(Cl)c(O)c1C(=O)OC`, for which the result in the experiment on MCF7 [1] was inactive.

`CC1(C)OC1Cc1cc(CC2=C(c3ccc(O)cc3)C(=O)OC2=O)ccc1O` (configuration not stated): the outcome with MCF7 [1] was inactive.

For `COc1cc(O)cc(C(=O)O)c1C(=O)c1c(O)c(Cl)c(C)c(Cl)c1O`, in the experiment on MCF7 [1], the outcome was inactive.

On to `COC(=O)[C@@]1(Cc2ccc(O)c(CC=C(C)C)c2)OC(=O)C(O)=C1c1ccc(O)cc1`, for which, in the experiment with MCF7 [1], the result was inactive.

In the case of `CC(=O)O[C@H]1C(=O)[C@@]2(C)[C@H]([C@H](OC(=O)c3ccccc3)[C@]3(O)C[C@H](OC(=O)[C@H](O)[C@@H](NC(=O)c4ccccc4)c4ccccc4)C(C)=C1C3(C)C)[C@]1(OC(C)=O)CO[C@@H]1C[C@@H]2O` [PACLITAXEL], the viability at 0.01 µM in the experiment with MCF7 [2] amounted to 72.1%. In addition, the Activity was 15.6% with MCF7 [3]; 9.34% in the experiment on MCF7 [4]; 2.91% with MCF7 [5]; “Dose-dependent effect” in the experiment with MCF7 [6]; 1.71% in the experiment on MCF7 [7]; 1.65% in the experiment on MCF7 [8].

`COc1cc(O)cc2c1C(=O)c1c(O)cc(C)cc1C2=O`: the result in the experiment with MCF7 [1] was inactive.

With `COc1cc(COC(C)=O)cc2c1C(=O)c1c(O)cc(O)cc1C2=O`, the outcome with MCF7 [1] was inactive.

`COC(=O)c1cc(O)cc(OC)c1C(=O)c1c(O)c(Cl)c(C)c(Cl)c1O`: in the experiment with MCF7 [1], the result was inactive.

Regarding `COC(=O)c1cc(O)cc(OC)c1Oc1c(Cl)c(C)c(Cl)c(O)c1C(=O)O`, in the experiment with MCF7 [1], the outcome was inactive.

As for `COc1ccc2c3c([nH]c2c1)[C@H](C=C(C)C)N1C(=O)[C@@H]2CCCN2C(=O)[C@@H]1C3` [FUMITREMORGIN], the Activity in the experiment on MCF7 [9] is on record as 0.81%.

For `COC(=O)c1cc(O)cc(OC)c1Oc1cc(C)cc(O)c1C(=O)O`, in the experiment with MCF7 [1], the outcome was inactive.

As to `COC(=O)[C@]1(Cc2ccc3c(c2)C[C@H](O)C(C)(C)O3)OC(=O)C(O)=C1c1ccc(O)cc1`, the result in the experiment on MCF7 [1] was inactive.

Turning to `COC(=O)[C@]1(Cc2ccc3c(c2)C[C@H](C(C)(C)O)O3)OC(=O)C(O)=C1c1ccc(O)cc1`, the result in the experiment with MCF7 [1] was inactive.

On to `C/C=C/C1=CC(=O)[C@@H](O)[C@@H]1O` [TERREIN], for which, in the experiment on MCF7 [10], the inhibition of growth at 0.001 µM came to 70%. Also, the pIC50 in the experiment on PANC-1 was 5.01; in the experiment with HepG2, 7.18; in the experiment on MCF7 [22] it was 8.96. For the same molecule, the viability at 0.001 µM with MCF7 [11] turned out to be 59.7%. Also, the Activity turned out to be 29.6% in the experiment on MCF7 [12]; 8.89% in the experiment with MCF7 [13]; 1.89% in the experiment on MCF7 [14]; 24% with MCF7 [3]; 7.92% in the experiment on MCF7 [4]; 2.48% with MCF7 [5]. Further, the results for the Activity result in the experiment on MCF7 [6], in the experiment with MCF7 [7] and in the experiment on MCF7 [8] were “Dose-dependent effect”, 0.77% and 0.89%, respectively. In the experiment with MCF7 [2], the viability at 0.01 µM amounted to 65.6%. Also, the result in the experiment on MCF7 [15], with MCF7 [16], with MCF7 [17], in the experiment on MCF7 [18], in the experiment with MCF7 [19] and in the experiment with MCF7 [21] was Active. Also, the result in the experiment with MCF7 [23] was Active. The inhibition entry with MCF7 [20] is “Active”.
